ChEMBL document CHEMBL1159045, “Design and pharmacophore modeling of biaryl methyl eugenol analogs as breast cancer invasion inhibitors” (Bioorg Med Chem, 2010)

Experiments:
MDA-MB-231 [1] = experiment: Cytotoxicity against human MDA-MB-231 cells at 10 to 50 uM after 75 hrs by MTT assay; type: cell-based; settings: mda-mb-231, 72 h, in the assay text read “72 hrs” for “75 hrs”
Method in brief: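 MDA-MB-231 seeded at 15,000 cells/well and stabilized 24 h at 37 °C, 5% CO2. Triplicate doses applied for 72 h at 37 °C, 5% CO2, 85% humidity. MTT (2.5 mg/mL) added for 4 h, then formazan dissolved overnight at rt in the dark with detergent reagent. OD at 570 nm against a cell-free blank; cells/well from calibration curve. Colchicine positive control, DMSO vehicle.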

MDA-MB-231 [2] = experiment: Antiinvasive activity in human MDA-MB-231 cells by BME cell invasion assay; type: functional, cell-based
Method in brief: (§1)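 Cultrex 96-well BME invasion kit, Boyden-type chamber with 8 µm PET membrane coated with basement membrane extract; MDA-MB-231 cells exposed to 1–4 μM for 24 h, 10% FBS as chemoattractant in the lower chamber. Invaded cells labelled with calcein-AM and read at ex 485/em 520 nm. RFU converted to cell number by standard curve. % invasion = cells through BME / cells migrating through uncoated membrane. Colchicine as positive control, DMSO vehicle.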

MCF7 = experiment: Cytotoxicity against human MCF7 cells at 10 to 50 uM after 75 hrs by MTT assay; type: cell-based; settings: mcf7, 72 h, in the assay text read “72 hrs” for “75 hrs”
Method in brief: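 MCF-7 seeded at 12,000 cells/well and stabilized 24 h at 37 °C, 5% CO2. Treated in triplicate for 72 h at 37 °C, 5% CO2, 85% humidity. MTT (2.5 mg/mL) added for 4 h, then formazan dissolved in isopropanol overnight at rt in the dark. OD read at 570 nm against a cell-free blank; cell number from calibration curve. Colchicine positive control, DMSO vehicle.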

MDA-MB-231 [3] = experiment: Antiinvasive activity in human MDA-MB-231 cells assessed as cell invasion at 4 uM by BME cell invasion assay; type: functional; method in brief: as §1
MDA-MB-231 [4] = experiment: Antiinvasive activity in human MDA-MB-231 cells assessed as cell invasion at 2 uM by BME cell invasion assay; type: functional; method in brief: as §1

Structure (SMILES) | Activity (MDA-MB-231 [1]) | Activity (MDA-MB-231 [2]) | Activity (MCF7) | Activity (MDA-MB-231 [3]) | Activity (MDA-MB-231 [4])
COc1ccc(C/C=C/c2ccc(OC)c(OC)c2)cc1 | Non-toxic | Dose-dependent effect |  |  | 
COc1ccc(/C=C/Cc2ccccc2OC(C)=O)cc1OC | Non-toxic | Dose-dependent effect | Non-toxic |  | 
COc1ccc(C/C=C\c2ccccc2OC(C)=O)cc1OC | Non-toxic | Dose-dependent effect | Non-toxic | 9% | 
COc1ccc(/C=C/Cc2ccc(OC)c(OC)c2)cc1 | Non-toxic | Dose-dependent effect |  | 13.7% | 
COc1ccc(C(=O)/C=C/c2cc(OC)c(OC)c(OC)c2)cc1OC | Non-toxic | Dose-dependent effect |  |  | 8.5%
C=C(Cc1ccc(OC)c(OC)c1)c1ccc(OC)cc1 | Non-toxic | Dose-dependent effect |  |  | 
C=C(Cc1ccc(OC)c(OC)c1)c1cc(OC)c(OC)c(OC)c1 | Non-toxic | Dose-dependent effect |  |  | 
COc1ccc(/C=C\Cc2c(C)cccc2C)cc1OC | Non-toxic | Dose-dependent effect |  |  | 
COc1ccc(/C=C/Cc2cc(OC)c(OC)c(OC)c2)cc1OC | Non-toxic | Dose-dependent effect |  | 11% | 
COc1cc2c(c(OC)c1OC)-c1ccc(OC)c(=O)cc1[C@@H](NC(C)=O)CC2 [COLCHICINE] |  |  |  | 8.9% | 
COc1ccc(C/C=C/c2cc(OC)c(OC)c(OC)c2)cc1OC | Non-toxic | Dose-dependent effect |  |  | 
C=C(Cc1ccc(OC)c(OC)c1)c1ccccc1OC(C)=O | Non-toxic | Dose-dependent effect | Non-toxic |  | 
COc1ccc(C/C=C/c2c(C)cccc2C)cc1OC | Non-toxic | Dose-dependent effect |  |  | 
COc1ccccc1C/C=C/c1ccc(OC)c(OC)c1 | Non-toxic | Dose-dependent effect |  |  | 
COc1ccc(C(=O)CCc2cc(OC)c(OC)c(OC)c2)cc1OC | Non-toxic | Dose-dependent effect |  |  | 
